Sampled rows, rich in hits. Any-hit rate of the full collection: about 3.3%.
E-sel inducer – induces E-selectin expression in human endothelial cells. P16581. HUVEC E-selectin immunofluorescence imaging; normalized: neutral wells 0, TNF-alpha wells 100. activation, % at 7.58 µM. 260,000 tested, 0.37% active;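 active = mean E-selectin-positive cell signal at least 10% of the positive control, reached in at least 60% of replicates, without over 20% cell loss; inconclusive = no rule given, readout overlaps actives, possibly toxicity-flagged; inactive = the rest, including those meeting only one limit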
Target sequence (P16581 whole entry, looked up): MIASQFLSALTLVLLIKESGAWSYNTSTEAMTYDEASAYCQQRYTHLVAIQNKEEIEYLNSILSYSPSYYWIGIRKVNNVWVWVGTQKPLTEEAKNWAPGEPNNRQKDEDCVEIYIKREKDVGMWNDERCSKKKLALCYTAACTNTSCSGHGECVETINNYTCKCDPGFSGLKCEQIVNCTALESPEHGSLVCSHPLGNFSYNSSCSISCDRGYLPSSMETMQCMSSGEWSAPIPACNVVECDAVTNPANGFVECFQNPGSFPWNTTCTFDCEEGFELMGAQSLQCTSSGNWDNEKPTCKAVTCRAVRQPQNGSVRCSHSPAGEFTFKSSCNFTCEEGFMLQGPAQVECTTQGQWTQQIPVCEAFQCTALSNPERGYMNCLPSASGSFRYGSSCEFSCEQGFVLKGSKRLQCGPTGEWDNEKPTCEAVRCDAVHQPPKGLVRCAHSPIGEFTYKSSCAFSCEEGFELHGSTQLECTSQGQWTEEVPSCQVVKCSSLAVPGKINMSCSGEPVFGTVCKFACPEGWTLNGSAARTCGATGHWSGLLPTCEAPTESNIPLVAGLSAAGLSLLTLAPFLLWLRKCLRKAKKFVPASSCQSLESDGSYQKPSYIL
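Read-out basis: % PE-positive cells; Test system: HUVEC primary endothelial cells; Technique: immunofluorescence imaging; Dosing: single-point compound dose.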
FGF22 binding – binders of recombinant human FGF22 by thermal shift | SYPRO orange fluorescence; percent of sucrose octasulfate shift, DMSO zero | activity (Tm shift, normalised), % at 9.99 µM | 340,000 tested, 1.5% active;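 active = mean Tm shift, scaled 0 neutral to 100 positive control, at about 1.3% or above, every replicate too, limit read from the data; inconclusive = no clear call, values can overlap the other calls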
Target sequence (Q9HCT0 whole entry, looked up): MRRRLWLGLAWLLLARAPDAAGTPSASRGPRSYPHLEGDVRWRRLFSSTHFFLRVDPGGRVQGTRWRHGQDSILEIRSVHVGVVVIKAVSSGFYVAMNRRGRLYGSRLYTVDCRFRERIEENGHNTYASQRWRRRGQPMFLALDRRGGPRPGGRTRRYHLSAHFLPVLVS
PglD DTNB – blocks C. jejuni PglD acetyltransferase activity. purified PglD enzyme, DTNB colorimetric CoA detection. inhibition, % at 12.5 µM. 360,000 tested, 0.098% active. AID 602405; in the data active = inhibition above about 16%, passing the limit was not always enough; inconclusive = no clear call, values can overlap the other calls
DENV2 CPE rescue – inhibitors of DENV2 cytopathic effect; DENV2-infected cells, cytopathic effect rescue, plate reader; CPE inhibition, % at 9.99 µM; 350,000 tested, 1.7% active; in the data active = CPE inhibition above about 20%, passing the limit was not always enough; inconclusive = no clear call, values can overlap the other calls; tested in BHK-21 cells
XiGFP reactiv – X-chromosome reactivation activator; XiGFP mouse fibroblasts, % GFP-positive cells imaging, 3 d; cells co-treated with 5-aza-dC sensitizer; scaled so ellipticine positive control = 100%; activation, % at 7.58 µM; 360,000 tested, 0.055% active; AID 743238;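 active = mean normalized replicate activation at least 10% and every replicate at or above 10%; inconclusive = only one of the two criteria met; inactive = mean below 10% and not all replicates reach 10%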
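System: SV40-immortalized XiGFP fibroblast cells, line 68-5-11 / Incubation: 3-day compound exposure, then 15 min fixation at room temperature / Compound: single concentration per compound, delivered by pin transfer / Buffer or medium: DMEM plus 5-aza-dC sensitizer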
Statin myotox sup – suppressors of simvastatin-induced myotoxicity in C2C12 myotubes; ATP luminescence, 48 h; scaled: DMSO 0, geranylgeraniol control 100; rescue of ATP level, % at 7.49 µM; 330,000 tested, 0.78% active;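 active = mean ATP rescue above about 67%, or every replicate alone reaching that limit, limit read from the data, passing the limit was not always enough; inconclusive = no clear call, values can overlap the other calls; inactive = mean under the limit and some replicate under it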;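 note: myotubes were challenged with 10 µM simvastatin during compound exposure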
Of the large screens only hits and unclear results are named; the others gave an inactive call.

O=C(NCCC1=CCCCC1)C(=O)NCC1OCCCN1S(=O)(=O)c1ccc(F)cc1 (stereo not given)	FGF22 binding 44 (no result: E-sel inducer)
CCOC(=O)C1=C(C)NC(=O)C(C(N)=O)C1c1ccccc1 (stereo not given)	Statin myotox sup 111 (no result: E-sel inducer, FGF22 binding, DENV2 CPE rescue, XiGFP reactiv)
Cc1ccccc1-c1ccc([C@@H]2[C@H](CO)N3C(=O)CN(C(=O)c4ccncc4)C[C@@H]23)cc1	none (no result: PglD DTNB, Statin myotox sup)
CO[C@H]1CN(C)C(=O)c2cc(NC(=O)Nc3cccc(F)c3)ccc2OC[C@H](C)N(C)C[C@H]1C	DENV2 CPE rescue 29
C[C@@H]1CN([C@@H](C)CO)C(=O)Cc2cc(NS(=O)(=O)c3ccc(F)cc3)ccc2O[C@H]1CN(C)Cc1ccc2c(c1)OCO2	none
CC(C)NC(=O)Nc1ccc2c(c1)CC(=O)N(C)C[C@H](C)[C@H](CN(C)C(=O)NC(C)C)O2	none (no result: E-sel inducer, FGF22 binding, PglD DTNB, DENV2 CPE rescue, Statin myotox sup)
COc1ccc(/C=N/OC(=O)Nc2ccccc2OC)cc1	FGF22 binding 42.9 (no result: PglD DTNB, Statin myotox sup)
CCOC(=O)/C=c1\s/c(=C\c2ccc3cc(OC)ccc3c2)c(=O)n1CC(=O)NCc1ccc2c(c1)OCO2	XiGFP reactiv 28 (no result: E-sel inducer, PglD DTNB, Statin myotox sup)
O=C(CNc1ccc2ccccc2c1)N/N=C/c1ccc([N+](=O)[O-])o1	FGF22 binding 43.2 (no result: E-sel inducer, DENV2 CPE rescue)
O=C(NCc1ccccc1)Oc1cccc(Cl)c1	Statin myotox sup 106 (no result: E-sel inducer, FGF22 binding, DENV2 CPE rescue, XiGFP reactiv)
CCC(=O)NCCc1nc2ccccc2n1Cc1ccccc1	Statin myotox sup 124 (no result: E-sel inducer, FGF22 binding, PglD DTNB, DENV2 CPE rescue, XiGFP reactiv)
C[C@@H]1CN([C@@H](C)CO)C(=O)Cc2cc(NS(=O)(=O)c3cn(C)cn3)ccc2O[C@H]1CN(C)Cc1ccccc1	DENV2 CPE rescue 25
CN(C)C(=O)c1ccc(-c2ccc([C@@H]3[C@H](CO)N4CCCCN(Cc5cncnc5)C[C@@H]34)cc2)cc1	none (no result: Statin myotox sup)
COc1ccc(CCNC(=O)CSC2=NS(=O)(=O)c3cc(F)ccc3N2)cc1OC	none (no result: E-sel inducer)
C[C@@H]1CCCCO[C@H](CN(C)Cc2ccc3c(c2)OCO3)[C@@H](C)CN([C@@H](C)CO)C(=O)c2cc(NS(=O)(=O)c3cccs3)ccc2O1	none (no result: Statin myotox sup)
CCCN(C)C[C@H]1Oc2ncc(C#Cc3ccc(OC)cc3)cc2C(=O)N([C@H](C)CO)C[C@H]1C	DENV2 CPE rescue inconclusive
Cc1nc(CN(C)C(=O)c2cc(COc3ccc4ncccc4c3)on2)cs1	FGF22 binding 42.9 (no result: PglD DTNB, Statin myotox sup)
CCOc1cc(C(=O)OCC(=O)Nc2cc(C)on2)ccc1OCC(C)C	FGF22 binding 44 (no result: E-sel inducer, PglD DTNB, Statin myotox sup)
CC(C)CC#Cc1ccc2c(c1)O[C@H](CN(C)S(=O)(=O)c1cccc(F)c1)[C@H](C)CN([C@H](C)CO)S2(=O)=O	DENV2 CPE rescue 22.4
CCCNC(=O)N[C@H]1C=C[C@H](CC(=O)NCCc2ccccc2)O[C@@H]1CO	none
COc1cc(C)c(C(C)C)cc1S(=O)(=O)NCCCn1ccnc1	Statin myotox sup 114 (no result: E-sel inducer, FGF22 binding, DENV2 CPE rescue, XiGFP reactiv)
COCC1COS(=O)(=O)NC1(C)C (stereo not given)	DENV2 CPE rescue 20
COc1ccc(S(=O)(=O)Nc2ccc3c(c2)C(=O)N([C@@H](C)CO)C[C@@H](C)[C@@H](CN(C)C(=O)Nc2ccccc2)O3)cc1	none
CCc1nc2nc(C)c(NS(=O)(=O)c3ccc(Br)s3)c(=O)n2[nH]1	DENV2 CPE rescue 43.9 (no result: E-sel inducer)
CO[C@@H](CN(C)S(=O)(=O)c1ccccc1)[C@@H](C)CN(Cc1ccccc1Cl)[C@@H](C)CO	none
COc1ccc(C=NNC(=S)NN=Cc2ccc(OC)c(OC)c2)cc1OC	none
C[C@H]1CN([C@@H](C)CO)C(=O)c2cccc(NC(=O)CCCCCC(=O)Nc3ccccc3N)c2O[C@@H]1CN(C)Cc1ccc2c(c1)OCO2	none
C[C@@H]1CN([C@@H](C)CO)C(=O)c2cc(NC(=O)CCC(F)(F)F)ccc2O[C@H]1CN(C)Cc1ccccc1	none
Cc1nccc(-c2cccc(NC(=O)Nc3ccc(Cl)cc3)c2)n1	FGF22 binding 1.8 (no result: PglD DTNB, Statin myotox sup)
CCCCc1nc(N2CCOCC2)c(C#N)c2c1COC(C)(C)C2	Statin myotox sup 128 (no result: E-sel inducer, FGF22 binding, DENV2 CPE rescue, XiGFP reactiv)
C/C=C/c1ccc([C@@H]2[C@@H](CO)N(C(=O)c3cnccn3)C23CN(C(C)=O)C3)cc1	none (no result: PglD DTNB, Statin myotox sup)
C[C@@H]1CN([C@H](C)CO)C(=O)c2cc(NS(C)(=O)=O)ccc2O[C@@H]1CN(C)C(=O)Nc1ccccc1	E-sel inducer 82
C[C@@H]1CCCCO[C@@H](CN(C)C(=O)c2ccccc2)[C@H](C)CN([C@H](C)CO)C(=O)c2cc(NC(=O)CCCN(C)C)ccc2O1	none (no result: FGF22 binding, PglD DTNB, DENV2 CPE rescue)
CC(C)(C)Cc1nnc(NC(=O)Cc2ccc([N+](=O)[O-])cc2)s1	none (no result: FGF22 binding, PglD DTNB, DENV2 CPE rescue, Statin myotox sup)
CCN1/C(=C/c2ccc3cc(C)ccc3[n+]2CC)Sc2ccc3sccc3c21	none (no result: E-sel inducer, FGF22 binding, PglD DTNB, DENV2 CPE rescue, XiGFP reactiv)
COc1ccc(CN(C)C[C@@H]2OCCCC[C@H](C)Oc3ccc(NC(=O)Cc4ccccc4)cc3C(=O)N([C@H](C)CO)C[C@@H]2C)cc1	DENV2 CPE rescue 27.5 (no result: Statin myotox sup)
CN1CCN(C(=O)C[C@H]2CC[C@H]3[C@@H](COC[C@H](O)CN3Cc3ccc4c(c3)OCO4)O2)CC1	DENV2 CPE rescue 56
COc1ccccc1NC(=S)N/N=C/c1cccc(C)c1	none (no result: PglD DTNB, Statin myotox sup)
C[C@H]1CN([C@@H](C)CO)C(=O)c2cc(NC(=O)C3CC3)ccc2O[C@H]1CN(C)CC1CCCCC1	none
COc1ccc(-c2ccc3n(c2=O)C[C@H]2N[C@@H]3[C@@H](C(=O)N3CCCCC3)[C@@H]2CO)cc1	none (no result: FGF22 binding, PglD DTNB, Statin myotox sup)
C[C@@H]1CN([C@@H](C)CO)C(=O)c2cccc(NS(=O)(=O)c3ccc(F)cc3)c2O[C@@H]1CN(C)Cc1ccncc1	none
O=c1[nH]c(SCc2ccccc2)nc2c1sc1ccccc12	FGF22 binding 43.9 (no result: E-sel inducer, PglD DTNB, Statin myotox sup)
O=C(CNC(=O)c1ccc([N+](=O)[O-])cc1)N/N=C\c1ccc(OC(=O)c2ccccc2)cc1	none (no result: E-sel inducer, FGF22 binding, DENV2 CPE rescue, XiGFP reactiv)
C[C@H]1CN([C@@H](C)CO)S(=O)(=O)c2ccc(C#Cc3cccc(F)c3)cc2O[C@H]1CN(C)CC1CC1	none
COc1cc(-c2cnc3c(NC=O)cc(-c4ccc(C)cc4)cn23)cc(OC)c1OC	DENV2 CPE rescue 94.6
C[C@@H]1CN([C@H](C)CO)C(=O)Cc2cc(NC(=O)c3ccncc3)ccc2O[C@@H]1CN(C)S(=O)(=O)c1cccs1	none (no result: E-sel inducer)
CN(CC(=O)O)S(=O)(=O)c1ccc2c(c1)n(C)c(=O)c(=O)n2C	FGF22 binding 44 (no result: PglD DTNB, Statin myotox sup)
COc1ccc(C)cc1Nc1n[n+](-c2ccccc2)c(-c2ccc(C(=O)O)cc2)s1	FGF22 binding 44 (no result: DENV2 CPE rescue)
O=C(NCC[C@H]1CC[C@@H](NC(=O)C2CC2)[C@H](CO)O1)Nc1ccc(Cl)cc1	none
CC(Oc1ccc(Br)cc1)C(=O)NC1CCN(Cc2ccccc2)CC1 (stereo not given)	DENV2 CPE rescue inconclusive (no result: E-sel inducer, FGF22 binding)

Bioassay records from PubChem BioAssay.
